ChEMBL document CHEMBL1926562, “Design, synthesis and biological activity of sphingosine kinase 2 selective inhibitors” (Bioorg Med Chem, 2012)
The source made the active and inactive calls. The rule behind the calls is not given here.

Molecular target: T1, Sphingosine kinase 1 (Homo sapiens, UniProt Q9NYA1)
Assay: Inhibition of human SphK1 expressed in baculovirus infected Sf9 insect cells assessed as remaining activity using sphingosine and [gamma-(32)P]-ATP as substrate at 100 uM by scintillation proximity counting
Conditions: not given
Outline: (§1)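 Enzyme source: supernatant (10,000×g) of homogenized Sf9 cells infected with recombinant virus for 72 h, 2-3 μg protein per reaction. Sphingosine substrate at 10 μM for SphK1 and 5 μM for SphK2. Initial screen used inhibitor at 100 μM, with some compounds at 10 μM. Read-out is percent of remaining kinase activity, averaged over three experiments.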

T1 sequence (Q9NYA1 whole entry): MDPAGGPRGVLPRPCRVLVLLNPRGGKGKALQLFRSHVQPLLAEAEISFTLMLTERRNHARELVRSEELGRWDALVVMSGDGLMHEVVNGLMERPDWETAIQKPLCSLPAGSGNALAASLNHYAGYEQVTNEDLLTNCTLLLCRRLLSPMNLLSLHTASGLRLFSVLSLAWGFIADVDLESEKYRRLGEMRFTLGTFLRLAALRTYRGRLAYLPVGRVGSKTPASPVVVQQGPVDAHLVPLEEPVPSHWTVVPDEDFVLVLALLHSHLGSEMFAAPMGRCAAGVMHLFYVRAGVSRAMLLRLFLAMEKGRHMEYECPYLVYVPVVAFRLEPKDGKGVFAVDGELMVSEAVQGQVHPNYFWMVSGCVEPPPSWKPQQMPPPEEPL

Activity [%]	SMILES
22.4	CCCCCCCCc1ccc([C@H]2CC[C@@H](NCCO)CC2)cc1
30.4	C=CC[N+](C)(C)[C@H]1CC[C@H](c2ccc(CCCCCCCC)cc2)CC1
101	CCCCCCCCc1ccc([C@H]2CC[C@@H]([N+](C)(C)C(C)C)CC2)cc1
98.4	CCCCCCCCc1ccc([C@H]2CC[C@@H](NCc3ccccc3)CC2)cc1
90.7	CCCCCCCCc1ccc([C@H]2CC[C@@H](N(C)CCC)CC2)cc1
101	CCCCCCCCc1ccc(C2CCC(N)(C#N)CC2)cc1 (configuration not stated)
100	CCCCCCCCc1ccc(C2CCC(=CCO)CC2)cc1 (configuration not stated)
65	CCCCCCCCc1ccc([C@H]2CC[C@H](NC3CC3)CC2)cc1
5.3	CCCCCCCCc1ccc([C@H]2CC[C@H]([N+](C)(C)CCC)CC2)cc1
113	CCCCCCCCc1ccc([C@H]2CC[C@H](O)CC2)cc1
24.6	CCCCCCCCc1ccc([C@H]2CC[C@H](NC(C)C)CC2)cc1
101	CCCCCCCCc1ccc(C2CCC(=CC(=O)OC)CC2)cc1 (configuration not stated)
109	C#CCN[C@H]1CC[C@H](c2ccc(CCCCCCCC)cc2)CC1
47	CCCCCCCCc1ccc([C@H]2CC[C@H](N)CC2)cc1
19	C=CCN[C@H]1CC[C@H](c2ccc(CCCCCCCC)cc2)CC1
20.5	CCCCCCCCc1ccc([C@H]2CC[C@H](NCCCC)CC2)cc1
80.9	CCCCCCCCc1ccc([C@H]2CC[C@@H]([N+](C)(C)CCO)CC2)cc1
77	CCCCCCCCc1ccc([C@H]2CC[C@H](N(C)CCC)CC2)cc1
21.6	CCCCCCCCc1ccc([C@H]2CC[C@H](NCCO)CC2)cc1

Molecular target: T2, Sphingosine kinase 2 (Mus musculus) (UniProt Q9JIA7)
T2 sequence (whole entry): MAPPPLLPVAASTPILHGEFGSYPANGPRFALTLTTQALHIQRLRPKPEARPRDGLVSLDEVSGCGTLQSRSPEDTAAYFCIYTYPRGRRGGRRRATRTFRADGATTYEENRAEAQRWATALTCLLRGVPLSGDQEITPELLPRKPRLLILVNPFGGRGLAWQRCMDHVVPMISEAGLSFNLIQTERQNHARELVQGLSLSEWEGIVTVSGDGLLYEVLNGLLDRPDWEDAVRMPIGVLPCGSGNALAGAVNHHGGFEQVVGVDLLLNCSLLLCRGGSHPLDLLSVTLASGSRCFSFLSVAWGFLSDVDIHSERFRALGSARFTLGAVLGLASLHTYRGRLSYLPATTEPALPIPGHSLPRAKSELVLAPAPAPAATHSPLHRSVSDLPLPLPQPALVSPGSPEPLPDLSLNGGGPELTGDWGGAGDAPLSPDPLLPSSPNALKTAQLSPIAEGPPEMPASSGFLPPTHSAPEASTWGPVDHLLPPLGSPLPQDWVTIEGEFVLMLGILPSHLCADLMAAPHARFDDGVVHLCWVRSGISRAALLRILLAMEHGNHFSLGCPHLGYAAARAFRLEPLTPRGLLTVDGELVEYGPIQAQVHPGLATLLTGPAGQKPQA
Assay: Inhibition of mouse SphK2 expressed in baculovirus infected Sf9 insect cells assessed as remaining activity using sphingosine and [gamma-(32)P]-ATP at 100 uM by scintillation proximity counting
Conditions: not given
Outline: as §1

Activity [%]	SMILES
8.9	CCCCCCCCc1ccc([C@H]2CC[C@@H](NCCO)CC2)cc1
2.1	C=CC[N+](C)(C)[C@H]1CC[C@H](c2ccc(CCCCCCCC)cc2)CC1
10.4	CCCCCCCCc1ccc([C@H]2CC[C@@H]([N+](C)(C)C(C)C)CC2)cc1
67.2	CCCCCCCCc1ccc([C@H]2CC[C@@H](NCc3ccccc3)CC2)cc1
65.5	CCCCCCCCc1ccc([C@H]2CC[C@@H](N(C)CCC)CC2)cc1
61.8	CCCCCCCCc1ccc(C2CCC(N)(C#N)CC2)cc1 (configuration not stated)
66.7	CCCCCCCCc1ccc(C2CCC(=CCO)CC2)cc1 (configuration not stated)
77	CCCCCCCCc1ccc([C@H]2CC[C@H](NC3CC3)CC2)cc1
7.2	CCCCCCCCc1ccc([C@H]2CC[C@H]([N+](C)(C)CCC)CC2)cc1
70.9	CCCCCCCCc1ccc([C@H]2CC[C@H](O)CC2)cc1
23.9	CCCCCCCCc1ccc([C@H]2CC[C@H](NC(C)C)CC2)cc1
101	CCCCCCCCc1ccc(C2CCC(=CC(=O)OC)CC2)cc1 (configuration not stated)
100	C#CCN[C@H]1CC[C@H](c2ccc(CCCCCCCC)cc2)CC1
25	CCCCCCCCc1ccc([C@H]2CC[C@H](N)CC2)cc1
5.7	C=CCN[C@H]1CC[C@H](c2ccc(CCCCCCCC)cc2)CC1
20.1	CCCCCCCCc1ccc([C@H]2CC[C@H](NCCCC)CC2)cc1
32.6	CCCCCCCCc1ccc([C@H]2CC[C@@H]([N+](C)(C)CCO)CC2)cc1
45.9	CCCCCCCCc1ccc([C@H]2CC[C@H](N(C)CCC)CC2)cc1
8.5	CCCCCCCCc1ccc([C@H]2CC[C@H](NCCO)CC2)cc1

Molecular target: T2, Sphingosine kinase 2 (Mus musculus)
Assay: Inhibition of mouse SphK2 expressed in baculovirus infected Sf9 insect cells assessed as remaining activity using sphingosine and [gamma-(32)P]-ATP at 10 uM by scintillation proximity counting
Conditions: not given
Outline: as §1

Activity [%]	SMILES
87.3	CCCCCCCCc1ccc(-c2cccc(N3CCNCC3)n2)cc1
99	CCCCCCCCc1ccc(-c2cnc(N)cn2)cc1
93.7	CCCCCCCCc1ccc(-c2ccc(-n3ccccc3=O)nc2)cc1

Molecular target: T1, Sphingosine kinase 1
Assay: Inhibition of human SphK1 expressed in baculovirus infected Sf9 insect cells using sphingosine and [gamma-(32)P]-ATP by scintillation proximity assay
Conditions: not given
Outline: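 Ki calculated as Ki = [I]/(K′m/Km – 1), using a sphingosine Km of 10 μM for SphK1 and 5 μM for SphK2. Enzyme came from infected Sf9 cell extract (10,000×g supernatant, 2-3 μg protein).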

Ki [µM]	SMILES
47	CCCCCCCCc1ccc([C@H]2CC[C@H]([N+](C)(C)CCC)CC2)cc1
32	CCCCCCCCc1ccc([C@H]2CC[C@H](N)CC2)cc1
22	CCCCCCCCc1ccc([C@H]2CC[C@H](NCCO)CC2)cc1

Molecular target: T3, Sphingosine kinase 2 (Mus musculus, UniProt Q9JIA7)
T3 sequence (Q9JIA7 whole entry): T2 sequence (whole entry)
Assay: Inhibition of mouse SphK2 expressed in baculovirus infected Sf9 insect cells using sphingosine and [gamma-(32)P]-ATP by scintillation proximity assay
Conditions: not given

Ki [µM]	SMILES
8	CCCCCCCCc1ccc([C@H]2CC[C@H]([N+](C)(C)CCC)CC2)cc1
29	CCCCCCCCc1ccc([C@H]2CC[C@H](N)CC2)cc1
38	CCCCCCCCc1ccc([C@H]2CC[C@H](NCCO)CC2)cc1

Molecular target: T4, Sphingosine kinase 2 (Homo sapiens) (UniProt Q9NRA0)
T4 sequence (whole entry): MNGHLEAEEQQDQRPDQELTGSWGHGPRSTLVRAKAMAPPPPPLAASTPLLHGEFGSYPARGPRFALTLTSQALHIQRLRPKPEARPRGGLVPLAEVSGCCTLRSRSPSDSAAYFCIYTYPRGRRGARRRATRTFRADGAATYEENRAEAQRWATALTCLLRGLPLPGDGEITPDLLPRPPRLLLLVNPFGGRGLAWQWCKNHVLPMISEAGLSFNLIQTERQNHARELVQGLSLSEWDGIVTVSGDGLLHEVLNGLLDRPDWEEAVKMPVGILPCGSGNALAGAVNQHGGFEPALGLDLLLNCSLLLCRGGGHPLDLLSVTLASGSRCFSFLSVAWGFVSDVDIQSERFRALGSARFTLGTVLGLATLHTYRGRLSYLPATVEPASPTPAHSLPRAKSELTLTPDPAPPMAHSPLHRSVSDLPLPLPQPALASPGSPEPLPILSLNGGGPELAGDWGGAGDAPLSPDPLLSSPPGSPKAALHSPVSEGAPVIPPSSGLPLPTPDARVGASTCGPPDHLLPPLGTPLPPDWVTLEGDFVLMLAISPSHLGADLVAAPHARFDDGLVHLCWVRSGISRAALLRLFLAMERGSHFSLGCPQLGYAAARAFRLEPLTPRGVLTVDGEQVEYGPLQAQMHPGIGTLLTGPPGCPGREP
Assay: Inhibition of SphK2 in human U937 cells assessed as change in S1P level by LC/MS analysis
Format: cell-based
Conditions: U-937
Outline: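 U937 cells were treated with inhibitor, and S1P levels were measured by LC/MS.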

inhibition	SMILES
inactive	CCCCCCCCc1ccc([C@H]2CC[C@H]([N+](C)(C)CCC)CC2)cc1

Molecular target: T4, Sphingosine kinase 2 (Homo sapiens)
Assay: Inhibition of SphK2 in human U937 cells using FTY720 as substrate assessed as decrease in phosphorylated FTY720 at 10 uM after 2 hrs by LC/MS analysis
Format: cell-based
Conditions: U-937
Outline: (§2)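 Cultured U937 cells were given FTY720 plus 10 μM inhibitor for 2 h, then pelleted by centrifugation. FTY720 and FTY720-P in the cell pellet were measured by LC/MS (C18 reverse phase, water/methanol/formic acid gradient) and reported as moles per million cells. Values are means ± SD of three independent experiments, with significance by unpaired two-tailed t-test.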

inhibition	SMILES
Active	CCCCCCCCc1ccc([C@H]2CC[C@H]([N+](C)(C)CCC)CC2)cc1

Molecular target: T4, Sphingosine kinase 2 (Homo sapiens)
Assay: Inhibition of SphK2 in human U937 cells using FTY720 as substrate assessed as accumulation of FTY720 at 10 uM after 2 hrs by LC/MS analysis
Format: cell-based
Conditions: U-937
Outline: as §2

inhibition	SMILES
Active	CCCCCCCCc1ccc([C@H]2CC[C@H]([N+](C)(C)CCC)CC2)cc1

Molecular target: T4, Sphingosine kinase 2 (Homo sapiens)
Assay: Inhibition of SphK2 in human U937 cells assessed as decrease in Akt phosphorylation after 16 hrs by Western blot analysis
Format: cell-based
Conditions: U-937
Outline: (§3)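 U937 cells were incubated with a range of inhibitor concentrations for 16 h, then washed with PBS and Dounce-lysed. Equal protein amounts were run on 10% SDS–PAGE and blotted to nitrocellulose. Blots were blocked in 5% milk/TBS-Tween, probed with antibodies to ERK, p-ERK, Akt, p-Akt and β-actin (1:1000, 1 h), then HRP anti-IgG (1:2000). PD098059 (10 μM) served as ERK-phosphorylation control.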

inhibition	SMILES
Dose-dependent effect	CCCCCCCCc1ccc([C@H]2CC[C@H]([N+](C)(C)CCC)CC2)cc1

Molecular target: T4, Sphingosine kinase 2 (Homo sapiens)
Assay: Inhibition of SphK2 in human U937 cells assessed as decrease in ERK phosphorylation after 16 hrs by Western blot analysis
Format: cell-based
Conditions: U-937
Outline: as §3

inhibition	SMILES
Dose-dependent effect	CCCCCCCCc1ccc([C@H]2CC[C@H]([N+](C)(C)CCC)CC2)cc1

Molecular target: T2, Sphingosine kinase 2 (Mus musculus)
Assay: Inhibition of mouse SphK2 expressed in baculovirus infected Sf9 insect cells using sphingosine and [gamma-(32)P]-ATP at 10 uM by scintillation proximity counting
Conditions: not given
Outline: as §1

inhibition	SMILES
Active	CCCCCCCCc1ccc([C@H]2CC[C@@H]([N+](C)(C)C(C)C)CC2)cc1
Active	CCCCCCCCc1ccc([C@H]2CC[C@@H]([N+](C)(C)CCO)CC2)cc1

Test system: not listed separately
Assay: Selectivity ratio of Ki/Km for human SphK1 to Ki/Km for mouse SphK2
Conditions: not given
Outline: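 Selectivity calculated as (Ki/Km)SphK1 divided by (Ki/Km)SphK2, with sphingosine Km taken as 10 μM for SphK1 and 5 μM for SphK2.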

Selectivity ratio	SMILES
2.94	CCCCCCCCc1ccc([C@H]2CC[C@H]([N+](C)(C)CCC)CC2)cc1
0.55	CCCCCCCCc1ccc([C@H]2CC[C@H](N)CC2)cc1
1.23	CCCCCCCCc1ccc([C@H]2CC[C@H](NCCO)CC2)cc1
